We go through 15 compounds from ChEMBL document CHEMBL1148328, “Synthesis and structure-activity relationships of parasiticidal thiosemicarbazone cysteine protease inhibitors against Plasmodium falciparum, Trypanosoma brucei, and Trypanosoma cruzi” (J Med Chem, 2004).

For one test, the target named is Cruzipain (Trypanosoma cruzi, UniProt P25779). The test is described as follows: Inhibition of cruzain from Trypanosoma cruzi. Summed up:
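Recombinant cruzain (2 nM) preincubated 5 min at room temperature with 0.5–10 μM inhibitor in 100 mM sodium acetate pH 5.5 with 5 mM DTT, 0.7% DMSO. Reaction started with Z-Phe-Arg-AMC at 20 μM final (Km 1 μM), followed by fluorescence at ex 355/em 460. IC50 read graphically from inhibition vs log[I], seven concentrations with at least two in the linear range.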

Test [1] concerns Trypanosoma brucei rhodesiense. The experiment in a line: Effective dose required to inhibit Trypanosoma brucei rhodesiense in culture. Format: functional. As to conditions: read-out: ED50 (the source's name). Summed up:
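T. b. rhodesiense grown at 37 °C, 5% CO2 in HMI-9 with 10% FBS and 10% Serum Plus, seeded at 10⁴ cells/mL. Inhibitor serially diluted directly in culture from the top concentration down to 1 nM. Exposure 48 h at 37 °C. Viability read as ATP content by CellTiter-Glo luminescence after 5 min shaking at room temperature, or by hemacytometer count.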

A short description of test [2]: Survival of infected cells against Trypanosoma cruzi in days at a dose of 5 uM; Toxicity = None.
The target in the next test is Rhodesain (Trypanosoma brucei rhodesiense, UniProt Q95PM0). The experiment in a line: Inhibition of rhodesain from Trypanosoma brucei rhodesiense. In outline:
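Recombinant rhodesain (3 nM) preincubated 5 min at room temperature with 0.5–10 µM inhibitor in 100 mM sodium acetate pH 5.5, 5 mM DTT, 0.7% DMSO final. Z-Phe-Arg-AMC then added (20 µM final) and fluorescence rise followed at ex 355/em 460. IC50 read graphically from linear portion of inhibition vs log[I], seven concentrations, at least two in linear range.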

Another test relates to Plasmodium falciparum. The experiment in a line: Effective inhibition of Plasmodium falciparum. The settings on record: read-out: ED50 (the source's name). The format is functional. In outline: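 W2-strain parasites at 1% parasitemia and 2% hematocrit, run in duplicate. Inhibitor diluted from DMSO stocks in 1:5 steps to final 10 μM, 2000, 400, 80, 16 and 3.2 nM. Cultures kept 2 days at 37 °C, then washed and fixed in 1% formaldehyde/PBS. Parasitemia measured by flow cytometry with YOYO-1 DNA stain.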

The next test addresses T1, Falcipain 2 (Plasmodium falciparum, UniProt Q9N6S8).
T1 sequence (Q9N6S8 whole entry): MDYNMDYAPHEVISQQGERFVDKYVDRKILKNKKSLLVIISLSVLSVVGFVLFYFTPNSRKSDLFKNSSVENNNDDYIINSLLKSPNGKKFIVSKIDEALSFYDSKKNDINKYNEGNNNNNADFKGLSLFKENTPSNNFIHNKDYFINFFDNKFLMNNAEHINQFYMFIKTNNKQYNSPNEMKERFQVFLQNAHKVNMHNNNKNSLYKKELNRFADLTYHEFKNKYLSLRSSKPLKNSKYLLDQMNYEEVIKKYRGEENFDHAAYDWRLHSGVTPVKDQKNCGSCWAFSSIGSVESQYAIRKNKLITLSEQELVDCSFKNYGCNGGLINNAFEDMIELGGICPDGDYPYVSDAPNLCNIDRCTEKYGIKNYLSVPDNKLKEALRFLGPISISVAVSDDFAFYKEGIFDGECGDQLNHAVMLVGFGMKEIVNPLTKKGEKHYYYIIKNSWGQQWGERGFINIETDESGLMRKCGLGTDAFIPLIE
The experiment in a line: Inhibition of falcipain2 from Plasmodium falciparum. In outline:
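Recombinant falcipain-2 preincubated 30 min at room temperature with inhibitor in 100 mM sodium acetate pH 5.5 with 10 mM DTT, DMSO at most 1%. Z-Leu-Arg-AMC then added to 25 μM final, and fluorescence monitored 15 min at room temperature. IC50 taken from plots of percent activity against compound concentration.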

Test [3] can be described thus: Survival of infected cells against Trypanosoma cruzi in days at a dose of 5 uM; Toxicity = Toxic.

A word on the IC50: it is the concentration needed to halve the response being measured.

Bounds are passed on as bounds.

Sequence of Cruzipain (P25779 whole entry): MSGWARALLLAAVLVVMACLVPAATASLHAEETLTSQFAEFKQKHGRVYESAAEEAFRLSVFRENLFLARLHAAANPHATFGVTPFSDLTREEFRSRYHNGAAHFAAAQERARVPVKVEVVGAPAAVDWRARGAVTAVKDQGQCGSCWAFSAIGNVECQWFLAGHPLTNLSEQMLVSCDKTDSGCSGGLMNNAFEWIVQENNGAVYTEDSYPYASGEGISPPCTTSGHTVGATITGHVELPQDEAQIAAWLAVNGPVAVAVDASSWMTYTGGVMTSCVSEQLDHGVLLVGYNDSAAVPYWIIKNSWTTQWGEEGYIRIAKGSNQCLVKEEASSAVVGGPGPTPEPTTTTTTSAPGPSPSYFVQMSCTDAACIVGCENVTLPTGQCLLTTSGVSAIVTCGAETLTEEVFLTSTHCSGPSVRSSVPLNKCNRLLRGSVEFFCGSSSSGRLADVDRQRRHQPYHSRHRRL
Sequence of Rhodesain (Q95PM0 whole entry): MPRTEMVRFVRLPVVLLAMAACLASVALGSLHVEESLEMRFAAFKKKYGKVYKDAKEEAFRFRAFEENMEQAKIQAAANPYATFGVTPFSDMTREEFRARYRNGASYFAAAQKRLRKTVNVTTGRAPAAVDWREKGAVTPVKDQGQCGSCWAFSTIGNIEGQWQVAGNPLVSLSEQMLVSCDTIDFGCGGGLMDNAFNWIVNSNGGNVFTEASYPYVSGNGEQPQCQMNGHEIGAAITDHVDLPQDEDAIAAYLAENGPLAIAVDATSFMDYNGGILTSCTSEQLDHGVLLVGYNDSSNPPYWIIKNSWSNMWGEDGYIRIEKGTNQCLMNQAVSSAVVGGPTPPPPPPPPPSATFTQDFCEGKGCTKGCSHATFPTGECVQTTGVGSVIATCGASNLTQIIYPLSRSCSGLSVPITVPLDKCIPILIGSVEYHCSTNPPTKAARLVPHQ

Turning to `C/C(=N/N=C(/N)S)c1cccc(/C(C)=N/N=C(/N)S)c1`, the half-inhibitory concentration (IC50) at Cruzipain came out at 5 µM; against Rhodesain, 0.33 µM. Besides, the EC50 in test [1] was above 20 µM. In test [2], this compound displayed a Survival of 5 days.

Take `C/C(=N\N=C(\N)S)c1cccc(Br)c1`: the results for the IC50 at Cruzipain and against Rhodesain were 0.06 µM and 0.05 µM, respectively. In addition, the EC50 in test [1] is above 20 µM. For the same compound, the Survival in test [2] was determined as 43 days.

Consider `C/C(=N\N=C(\N)S)c1ccc(Nc2ccccc2)cc1`, for which the concentration for half-maximal inhibition (IC50) against Cruzipain is above 20 µM; against Falcipain 2, above 20 µM; at Rhodesain, 18 µM. Besides, the EC50 with Plasmodium falciparum is 9.9 µM; in test [1], 4.5 µM. This compound displayed a Survival in test [2] of 43 days.

As for `C/C(=N\NC(N)=S)c1ccccn1`, the concentration for half-maximal inhibition (IC50) against Cruzipain, against Falcipain 2 and at Rhodesain was above 20 µM in each case. The EC50 amounted to 0.08 µM in the test with Plasmodium falciparum and 4 µM in test [1]. In test [2], the Survival is 43 days.

Consider `CS/C(S)=N/N=C(\C)c1ccccn1`, for which the figures for the EC50 (in the test with Plasmodium falciparum; in test [1]) were 0.03 µM and 0.3 µM, respectively. Also, the 50% inhibitory concentration (IC50) against Falcipain 2 and on Rhodesain was above 20 µM throughout.

Consider `C/C(=N\N=C(\N)S)c1ccc(-c2ccccc2)cc1`, for which the Survival in test [3] turned out to be 8 days. For the same compound, the IC50 worked out at 5 µM against Cruzipain, 10 µM on Falcipain 2 and 0.09 µM at Rhodesain. Besides, the figures for the EC50 (in the test with Plasmodium falciparum; in test [1]) were above 20 µM and 10 µM, respectively.

On to `C/C(=N\N=C(/S)N1CCCCC1)c1cccc(Br)c1`, for which the IC50 is 5 µM against Cruzipain and 4 µM against Rhodesain. The EC50 in test [1] worked out at 3 µM. The compound further had a Survival in test [2] of 5 days.

As to `C/C(=N\N=C(\N)S)c1cccc(-c2ccccc2)c1`, the half-inhibitory concentration (IC50) on Cruzipain was 8 µM; against Rhodesain, 1.1 µM. Besides, the EC50 in test [1] stood at 12 µM. The compound further displayed a Survival in test [2] of 43 days.

Consider `CS/C(S)=N/N=C(\C)c1cccc(Br)c1`, for which the Survival in test [3] came to 7 days. In addition, the IC50 on Cruzipain and against Rhodesain was above 20 µM throughout. Besides, the EC50 in test [1] was 10 µM.

On to `C/C(=N\N=C(\N)S)c1cccc(Nc2ccccc2)c1`, for which the IC50 is above 20 µM on Cruzipain and 0.8 µM against Rhodesain. Also, in test [1], the EC50 was found to be 8 µM. In test [2], this compound registered a Survival of 43 days.

Turning to `C/C(=N/N=C(/N)S)c1cccc(/C(C)=N/N=C(/N)S)n1`, the EC50 in the test on Plasmodium falciparum amounted to 0.03 µM. At Falcipain 2, the IC50 is above 20 µM.

For `C/C(=N\N=C(\N)S)c1ccc(Oc2ccccc2)cc1`, the Survival in test [3] is 28 days. The IC50 amounted to 10 µM against Cruzipain and 8 µM on Rhodesain. In test [1], the EC50 turned out to be 3 µM.

On to `C/C(=N\N=C(\N)S)c1cccc(Oc2ccccc2)c1`, for which the Survival in test [3] stood at 27 days. Further, the IC50 at Cruzipain was determined as 10 µM; against Rhodesain, 0.55 µM. Also, in test [1], the EC50 amounted to 6 µM.

In the case of `C/C(=N\N=C(/S)N1CCN(C)CC1)c1cccc(Br)c1`, the Survival in test [3] came to 14 days. In addition, the IC50 at Cruzipain is 5 µM; on Falcipain 2, above 20 µM; against Rhodesain it was 4 µM. Also, the EC50 with Plasmodium falciparum was found to be 4 µM; in test [1] it was 2 µM.

Consider `CCN(CC)/C(S)=N/N=C(\C)c1cccc(Br)c1`, for which the IC50 on Cruzipain came out at 5 µM; against Rhodesain, 1.8 µM. In addition, the EC50 in test [1] came out at 3 µM. This compound also had a Survival in test [2] of 5 days.
